Laboratory results published in ChEMBL document CHEMBL1155847, “Novel indoline-based acyl-CoA:cholesterol acyltransferase inhibitor with antiperoxidative activity: improvement of physicochemical properties and biological activities by introduction of carboxylic acid” (J Med Chem, 2008).
The source made the active and inactive calls. The rule behind the calls is not given here.

Assays:
Brain = test: Antiperoxidative activity in Sprague-Dawley rat brain assessed as inhibition of malonaldehyde level; assay type: functional, tissue-based
Procedure, shortened: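 Cerebral cortex from male SD rats (6 weeks) homogenized in ice-cold 50 mM PBS pH 7.4, spun 1300g. Supernatant incubated 37 °C, 30 min with vehicle or compound. Stopped with 20% TCA; thiobarbituric acid reaction at 100 °C, 15 min; MDA read at 532 nm, less pre-assay MDA. Duplicate assay, n = 2.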

[1] = target: T1, Sterol O-acyltransferase 1 (Homo sapiens, UniProt P35610); test: Inhibition of ACAT-mediated esterified cholesterol accumulation in human THP1 cells exposed to acetyl-LDL during differentiation assessed as effect on foam cell formation; assay type: cell-based, THP-1
T1 sequence (P35610 whole entry): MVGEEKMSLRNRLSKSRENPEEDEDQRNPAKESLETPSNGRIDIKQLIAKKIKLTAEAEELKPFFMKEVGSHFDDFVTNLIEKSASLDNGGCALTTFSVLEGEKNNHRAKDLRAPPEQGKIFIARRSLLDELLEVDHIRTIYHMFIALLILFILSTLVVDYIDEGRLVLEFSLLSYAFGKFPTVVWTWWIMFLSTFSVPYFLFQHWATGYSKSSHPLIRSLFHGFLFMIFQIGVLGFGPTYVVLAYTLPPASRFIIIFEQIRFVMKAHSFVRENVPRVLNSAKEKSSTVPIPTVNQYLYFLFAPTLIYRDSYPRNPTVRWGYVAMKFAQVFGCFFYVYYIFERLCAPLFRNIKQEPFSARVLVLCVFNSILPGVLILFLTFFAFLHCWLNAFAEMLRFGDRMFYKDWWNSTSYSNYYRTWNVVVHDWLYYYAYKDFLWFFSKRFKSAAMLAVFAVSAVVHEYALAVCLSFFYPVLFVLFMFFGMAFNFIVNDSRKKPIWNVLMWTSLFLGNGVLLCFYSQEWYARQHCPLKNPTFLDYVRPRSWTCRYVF

[2] = target: T2, Acyl-CoA:cholesterol acyltransferase (Oryctolagus cuniculus, UniProt Q95214); test: Inhibition of normocholesterolemic rabbit liver ACAT
T2 sequence (Q95214 whole entry): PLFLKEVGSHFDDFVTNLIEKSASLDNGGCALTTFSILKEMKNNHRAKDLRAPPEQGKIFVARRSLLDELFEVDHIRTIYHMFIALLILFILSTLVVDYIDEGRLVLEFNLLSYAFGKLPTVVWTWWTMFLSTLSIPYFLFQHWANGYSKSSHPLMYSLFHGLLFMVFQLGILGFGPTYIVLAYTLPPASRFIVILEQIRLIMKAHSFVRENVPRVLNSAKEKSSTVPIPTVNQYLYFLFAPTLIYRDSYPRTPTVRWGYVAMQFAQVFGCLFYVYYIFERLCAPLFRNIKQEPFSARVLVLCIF
Procedure, shortened: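 Liver from normocholesterolemic male Japanese White rabbits homogenized in sucrose/phosphate/EDTA/dithioerythritol buffer pH 7.4. Microsomes collected by 12000g then 105000g spins. Then 30 nmol [1-¹⁴C]oleoyl-CoA added, 20 min at 37 °C. Cholesteryl ester extracted and separated by TLC.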

[3] = AUC in Sprague-Dawley rat at 10 mg/kg, po; assay type: ADME, organism-based; parameters: dose 10 mg/kg, route oral; settings: plasma
Procedure, shortened: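 Male SD rats, 6-7 weeks, fasted overnight, n = 3; single oral 10 mg/kg dose suspended in 5% arabic gum. Jugular-vein heparinized blood at 0.5, 1, 3, 5, 8, 24 h; plasma free-form compound by HPLC. AUC taken over 24 h.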

[4] = target: Phosphatidylcholine-sterol acyltransferase (Rattus norvegicus) (UniProt P18424); test: Inhibition of rat LCAT up to 10 uM
Chain of Phosphatidylcholine-sterol acyltransferase (Rattus norvegicus) (P18424 whole entry, looked up): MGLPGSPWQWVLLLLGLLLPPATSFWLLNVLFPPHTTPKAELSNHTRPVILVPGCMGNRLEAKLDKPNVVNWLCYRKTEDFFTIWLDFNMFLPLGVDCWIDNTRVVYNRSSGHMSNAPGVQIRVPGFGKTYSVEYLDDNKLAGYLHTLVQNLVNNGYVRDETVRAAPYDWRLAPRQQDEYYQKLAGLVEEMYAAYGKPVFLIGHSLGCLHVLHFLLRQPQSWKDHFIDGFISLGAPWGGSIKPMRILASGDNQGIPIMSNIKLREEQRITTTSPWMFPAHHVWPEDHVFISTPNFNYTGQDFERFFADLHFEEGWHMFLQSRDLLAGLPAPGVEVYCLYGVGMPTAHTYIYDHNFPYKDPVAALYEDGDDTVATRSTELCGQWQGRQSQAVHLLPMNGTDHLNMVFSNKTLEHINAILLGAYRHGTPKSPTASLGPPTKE

[5] = Distribution coefficient, log D at pH 7.0; assay type: physicochemical; settings: octanol/water
Procedure, shortened: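 5 mg of compound in 5 mL octanol shaken 30 min at room temperature with 5 mL 1/15 M potassium phosphate buffer pH 7.0, then centrifuged. Both phases quantified by HPLC. log D taken as log of the octanol/buffer concentration ratio.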

[6] = Solubility in water at pH 7.0; assay type: physicochemical
Procedure, shortened: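 6 mg of compound shaken 30 min at room temperature in 3 mL 1/15 M potassium phosphate buffer pH 7.0, centrifuged and filtered (0.45 µm). Filtrate concentration by HPLC.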

Plasma = test: Inhibition of LDL oxidation in genetically hypercholesterolemic KHC rabbit plasma assessed as malonaldehyde level after 1 hr; assay type: functional, cell-free; settings: Oryctolagus cuniculus
Procedure, shortened: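 LDL fraction isolated from plasma of male KHC rabbits and oxidized with CuSO₄ 5 µM at 37 °C for 1 h with vehicle or compound. Oxidation read as MDA. IC50 from duplicate tubes per concentration; n = 4.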

[7] = Inhibition of lipid peroxidation in genetically hypercholesterolemic KHC rabbit serum assessed as malonaldehyde level after 4 hrs; assay type: functional, cell-free; settings: Oryctolagus cuniculus
Procedure, shortened: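 Heparinized ear-artery plasma from KHC rabbits (2.4-2.7 kg) incubated with CuSO₄ 2 mM at 37 °C for 4 h with vehicle or compound. Lipid peroxide measured as MDA by kit. IC50 from duplicate tubes; n = 2.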

Structure (SMILES)	IC50 (Brain) [µM]	IC50 [1] [µM]	IC50 [2] [µM]	also measured
CCCCCCCCN1CC(CCC(=O)O)c2c(C)cc(C)c(NC(=O)C(C)(C)C)c21 (stereo not drawn)	4.2	3.6	5	AUC [3]: 1700 ng·h/mL
CCCCCCCCN1CCc2c(C)c(CC(=O)O)c(C)c(NC(=O)C(C)(C)C)c21				Activity [4]: inactive
CCCCCCCCN1CCc2c(C)cc(C)c(NC(=O)C(C)(C)CCC(=O)O)c21.Cl				logD [5]: 3; solubility [6]: 401 µg/mL
CC(C)(Sc1cc(C(C)(C)C)c(O)c(C(C)(C)C)c1)Sc1cc(C(C)(C)C)c(O)c(C(C)(C)C)c1 [PROBUCOL]				IC50 (Plasma): 132 µM; IC50 [7]: 21.6 µM
Cc1cc(C)c(NC(=O)C(C)(C)C)c2c1CCN2CCCCCCCCCC(=O)O	48.3	> 10	5.5	AUC [3]: 100 ng·h/mL
CCCCCCCCN1CCc2c(C)c(CN)c(C)c(NC(=O)C(C)(C)C)c21	4.2			
CCCCCCCCN1CCc2c(C)cc(C)c(NC(=O)C(C)(C)C)c21.Cl				logD [5]: 6.2; solubility [6]: 0.08 µg/mL
CC(C)c1cc(C(C)C)c(CC(=O)NS(=O)(=O)Oc2c(C(C)C)cccc2C(C)C)c(C(C)C)c1 [AVASIMIBE]		1.5	7.6	
